Assay results from ChEMBL document CHEMBL1143559, “Design of potent and selective 2-aminobenzimidazole-based p38alpha MAP kinase inhibitors with excellent in vivo efficacy” (J Med Chem, 2005).

Columns and labels:
[1] = (§1) Area under concentration-curve (from 0-infinity) for a compound in plasma of rats after oral administration; type: ADME; set-up: route oral, time infinity; conditions: rat
Mus musculus [2] = organism: Mus musculus; assay: Inhibitory concentration against TNF-alpha production in mouse macrophages; type: functional
[3] = molecular target: Mitogen-activated protein kinase 14 (Homo sapiens, UniProt Q16539); assay: Inhibition of human recombinant Mitogen activated protein kinase p38 alpha activity using ATP[gamma-33P] and EGFR 21mer-peptide
Chain of Mitogen-activated protein kinase 14 (Q16539 whole entry): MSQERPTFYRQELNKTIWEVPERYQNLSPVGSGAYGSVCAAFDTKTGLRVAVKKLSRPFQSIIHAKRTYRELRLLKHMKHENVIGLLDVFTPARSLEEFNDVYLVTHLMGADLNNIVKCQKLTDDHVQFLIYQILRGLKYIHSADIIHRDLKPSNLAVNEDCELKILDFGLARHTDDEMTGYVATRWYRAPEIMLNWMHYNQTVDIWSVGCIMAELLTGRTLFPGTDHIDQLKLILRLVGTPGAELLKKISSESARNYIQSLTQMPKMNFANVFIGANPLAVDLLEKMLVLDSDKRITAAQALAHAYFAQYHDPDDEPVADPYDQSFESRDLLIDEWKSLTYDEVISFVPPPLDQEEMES
Outline: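 Recombinant human p38α, filter binding format with ATP[γ-33P] and EGFR 21-mer peptide substrate; IC50 in nM, n determinations per compound.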

Cytochrome P450 3A4 = Cytochrome P450 3A4 (Homo sapiens, UniProt P08684); assay: In vitro inhibitory concentration against Cytochrome P450 3A4; type: ADME
Chain of Cytochrome P450 3A4 (P08684 whole entry): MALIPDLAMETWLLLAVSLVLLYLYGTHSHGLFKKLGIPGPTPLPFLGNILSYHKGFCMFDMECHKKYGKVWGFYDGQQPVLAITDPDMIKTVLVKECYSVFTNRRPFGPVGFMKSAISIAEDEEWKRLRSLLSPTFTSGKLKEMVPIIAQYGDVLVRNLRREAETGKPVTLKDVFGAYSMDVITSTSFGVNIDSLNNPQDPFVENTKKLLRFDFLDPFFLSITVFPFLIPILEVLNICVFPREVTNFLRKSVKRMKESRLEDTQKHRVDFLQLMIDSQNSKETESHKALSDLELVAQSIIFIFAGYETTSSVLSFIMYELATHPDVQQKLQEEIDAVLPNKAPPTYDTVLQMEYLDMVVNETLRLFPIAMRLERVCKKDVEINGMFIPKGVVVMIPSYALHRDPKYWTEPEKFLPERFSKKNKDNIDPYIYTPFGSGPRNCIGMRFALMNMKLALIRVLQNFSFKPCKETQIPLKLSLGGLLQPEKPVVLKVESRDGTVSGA

Mus musculus [4] = assay: In vivo threshold minimum effective dose for inhibition of LPS-induced TNF-alpha production in mice after oral administration; type: functional
[5] = as §1; type: ADME; set-up: time infinity, route oral; conditions: rat
[6] = Bioavailability of compound in rat plasma after oral administration; type: ADME, organism-based
Rattus norvegicus [7] = assay: In vivo threshold minimum effective dose for inhibition of rat paw-swelling after oral bid dosing for 14 days; type: functional
Rattus norvegicus [8] = assay: Inhibition of TNF-alpha production in rat joint after oral administration at 3 mg/Kg; type: functional
Rattus norvegicus [9] = assay: In vivo threshold minimum effective dose for inhibition of bone erosion and cartilage destruction in rat after oral bid dosing for 14 days; type: functional

Row | Structure (SMILES) | AUC 0-inf [1] | IC50 (Mus musculus [2]) | IC50 [3] | IC50 (Cytochrome P450 3A4) | TMED50 (Mus musculus [4]) | AUC 0-inf [5] | bioavailability [6] | TMED50 (Rattus norvegicus [7]) | inhibition in vivo at 3 mg/kg (Rattus norvegicus [8]) | TMED50 (Rattus norvegicus [9])
1 | CC(C)S(=O)(=O)n1c(N)nc2ccc(-c3nc(-c4c(F)cccc4F)[nH]c3-c3ccccc3)cc21 | 5.4 µM·h | 10.3 nM | 4.9 nM | 6300 nM | 5.2 mg/kg | – | – | – | – | –
2 | CC(C)S(=O)(=O)n1c(N)nc2ccc(-c3[nH]c(-c4c(Cl)cccc4Cl)nc3-c3ccccc3)cc21.CS(=O)(=O)O | – | 3.4 nM | 15.3 nM | – | 2.5 mg/kg | 17 µM·h | 55% | – | – | –
3 | CC(C)S(=O)(=O)n1c(N)nc2ccc(-c3c(-c4ccc(F)cc4)ncn3C3CCNCC3)cc21 | – | 4460 nM | 125 nM | – | – | – | – | – | – | –
4 | CC(C)S(=O)(=O)n1c(N)nc2ccc(-c3c(-c4ccc(F)cc4)ncn3C)cc21 | – | 720 nM | 20.7 nM | – | – | – | – | – | – | –
5 | Cc1ccc(-n2nc(C(C)(C)C)cc2NC(=O)Nc2ccc(OCCN3CCOCC3)c3ccccc23)cc1 [DORAMAPIMOD] | – | – | – | – | – | – | – | 15 mg/kg | 55% | 30 mg/kg
6 | CC(C)S(=O)(=O)n1c(N)nc2ccc(-c3[nH]c(C(C)(C)C)nc3-c3ccc(F)cc3)cc21.CS(=O)(=O)O.CS(=O)(=O)O | – | 31.1 nM | 15.9 nM | 31800 nM | 3.9 mg/kg | 13.5 µM·h | – | – | – | –
7 | COc1nccc(-c2c(-c3ccc(F)cc3)ncn2C2CCNCC2)n1 [SB-242235] | – | – | – | – | – | – | – | 5 mg/kg | – | 7 mg/kg
8 | OCCC#Cc1nc(-c2ccc(F)cc2)c(-c2ccncc2)n1CCCc1ccccc1 [RWJ-67657] | – | – | – | – | – | – | – | >30 mg/kg | < 50% | >30 mg/kg
9 | CC(C)S(=O)(=O)n1c(N)nc2ccc(-c3[nH]cnc3-c3ccc(F)cc3)cc21.CS(=O)(=O)O.CS(=O)(=O)O | – | 65.7 nM | 4.3 nM | 800 nM | 9.6 mg/kg | 1.4 µM·h | – | – | – | –
10 | CC(C)S(=O)(=O)n1c(N)nc2ccc(-c3[nH]cnc3-c3ccccc3)cc21 | – | 31.8 nM | 4.2 nM | 1600 nM | 19.8 mg/kg | 3.7 µM·h | – | – | – | –
11 | CN(C)S(=O)(=O)n1c(N)nc2ccc(-c3[nH]c(-c4c(F)cccc4F)nc3-c3ccccc3)cc21.CS(=O)(=O)O.CS(=O)(=O)O | – | 8.8 nM | 22.8 nM | – | 12.5 mg/kg | 9.8 µM·h | – | – | – | –
12 | CCc1nc(-c2ccc(F)cc2)c(-c2ccc3nc(N)n(S(=O)(=O)C(C)C)c3c2)[nH]1.CS(=O)(=O)O | – | 47.2 nM | 4.7 nM | 4400 nM | 6.5 mg/kg | – | – | – | – | –
13 | CC(C)CN1CCC(c2nc(-c3ccc4nc(N)n(S(=O)(=O)C(C)C)c4c3)c(-c3ccccc3)[nH]2)CC1 | – | 27.9 nM | 5.5 nM | 5300 nM | 7.3 mg/kg | – | – | – | – | –
14 | CC(C)(C)c1nc(-c2ccc(F)cc2F)c(-c2ccc3nc(N)n(S(=O)(=O)C(C)(C)C)c3c2)[nH]1.CS(=O)(=O)O | – | 1.6 nM | 4.8 nM | – | 5.3 mg/kg | 28.3 µM·h | – | 1.5 mg/kg | 82% | 4.2 mg/kg
15 | CS(=O)(=O)O.CS(=O)(=O)O.Nc1nc2ccc(-c3[nH]c(-c4c(F)cccc4F)nc3-c3ccccc3)cc2n1S(=O)(=O)C1CCCC1 | – | 6 nM | 19.9 nM | 13000 nM | 5.1 mg/kg | 0.9 µM·h | – | – | – | –
16 | CC(C)S(=O)(=O)n1c(N)nc2ccc(-c3[nH]c(C(C)(C)C)nc3-c3ccc(F)cc3F)cc21.CS(=O)(=O)O | – | 6.2 nM | 4.4 nM | – | 2.2 mg/kg | 14.6 µM·h | – | 1.5 mg/kg | 81% | 8.1 mg/kg
17 | CC(C)S(=O)(=O)n1c(N)nc2ccc(-c3nc(C4CCNCC4)[nH]c3-c3ccccc3)cc21 | – | 2880 nM | 2.7 nM | – | – | – | – | – | – | –
18 | CC(C)c1nc(-c2ccc(F)cc2)c(-c2ccc3nc(N)n(S(=O)(=O)C(C)C)c3c2)[nH]1.CS(=O)(=O)O | – | 28.6 nM | 4.5 nM | 6100 nM | 4.9 mg/kg | 12.8 µM·h | – | – | – | –
